Test results from ChEMBL document CHEMBL1141109, “Synthesis of an estrogen receptor beta-selective radioligand: 5-[18F]fluoro-(2R,3S)-2,3-bis(4-hydroxyphenyl)pentanenitrile and comparison of in vivo distribution with 16alpha-[18F]fluoro-17beta-estradiol” (J Med Chem, 2005).

Columns and labels:
[1] = Biodistribution of [18F]FEDPN in alpha estrogen receptor knock out mouse uterus after 2 h; (n=3); format: ADME, organism-based; details: in vivo
Outline: (§1)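 αERKO and βERKO mice, staged by daily vaginal smears and kept on estrogen-free chow, were studied in a nonestrous stage. Each mouse received 11 μCi of tracer in 130 μL of 10% ethanol/saline. Mice were killed at 30 min, 1 h or 2 h (n = 3 each). Organs were removed, blotted, weighed and gamma-counted against an injectate standard. Uptake is given as %ID/g ± SD.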

[2] = Biodistribution of [18F]FEDPN in alpha estrogen receptor knock out mouse bone after 2 h; (n=3); format: ADME, organism-based, Bone element; details: in vivo
Outline: (§2)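 ERKO female mice (αERKO or βERKO), rested 48 h after shipping, placed on estrogen-free chow, and staged by daily vaginal smears. Injected in a nonestrous stage with 11 µCi [18F]FEDPN in 130 µL of 10% ethanol/saline. Killed at 30 min, 1 h or 2 h. Organs counted and reported as %ID/g ± SD, three animals per point.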

[3] = Biodistribution of [18F]-FEDPN in rat heart after 2 hr when given in tail vein; (n=5); format: ADME, organism-based; details: in vivo, iv
Outline: (§3)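 Immature female Sprague–Dawley rats (<25 days old) anesthetized with isoflurane/O2. Given 20 µCi tracer by tail vein in 150 µL of 20% ethanol/saline. […] Killed at 30 min, 1 h or 2 h. Blood and organs blotted, weighed and gamma-counted against a standard dilution of the injectate. Reported as %ID/g ± SD, n=5.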

[4] = Biodistribution of [18F]FEDPN in beta estrogen receptor knock out mouse blood after 2 h; (n=3); format: ADME, organism-based; details: in vivo; outline: as §1
[5] = Biodistribution of [18F]FEDPN in alpha estrogen receptor knock out mouse spleen after 2 h; (n=3); format: ADME, organism-based; details: in vivo; outline: as §1
[6] = Biodistribution of [18F]-FEDPN in rat ovaries after 1 hr when given in tail vein; (n=5); format: ADME, organism-based, Female gonad; details: in vivo, iv; outline: as §3
[7] = Biodistribution of [18F]-FEDPN in rat blood after 1 hr block when given in tail vein; (n=5); format: ADME, organism-based; details: in vivo, iv; outline: as §3
[8] = Biodistribution of [18F]FEDPN in beta estrogen receptor knock out mouse uterus after 1 h; (n=3); format: ADME, organism-based; details: in vivo
Outline: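 αERKO and βERKO mice were fed estrogen-free chow and staged by daily vaginal smears. Mice in a nonestrous stage each received 11 µCi tracer in 130 µL 10% ethanol/saline. Organs were taken at 30 min, 1 h or 2 h and gamma-counted. Uptake is expressed as %ID/g ± SD, three animals per point.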

[9] = Biodistribution of [18F]FEDPN in beta estrogen receptor knock out mouse kidney after 1 h; (n=3); format: ADME, organism-based; details: in vivo; outline: as §1
[10] = target: T1, Estrogen receptor (Mus musculus) (UniProt O08537+P19785); test: Ratio of [18F]FEDPN uptake in ovaries of ERbeta KO-mouse and ERalpha KO-mouse (nonestrus) after 2 hr
[11] = Biodistribution of [18F]FEDPN in beta estrogen receptor knock out mouse blood after 1 h; (n=3); format: ADME, organism-based; details: in vivo; outline: as §1
[12] = Biodistribution of [18F]-FEDPN in rat fat after 1 h when given in tail vein; (n=5); format: ADME, organism-based, Adipose tissue; details: in vivo, iv; outline: as §3
[13] = Biodistribution of [18F]-FEDPN in rat blood after 1 hr when given in tail vein; (n=5); format: ADME, organism-based; details: in vivo, iv; outline: as §3
[14] = Biodistribution of [18F]FEDPN in rat liver after 1 h block when given in tail vein; (n=5); format: ADME, organism-based; details: in vivo, iv
Outline: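 Immature female Sprague–Dawley rats (<25 days old) under isoflurane/O2 got 20 µCi tracer in 150 µL 20% ethanol/saline by tail vein. […] Rats were killed at 30 min, 1 h or 2 h. Organs were blotted, weighed and gamma-counted against an injectate standard. Data are %ID/g ± SD, five rats per point.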

[15] = Biodistribution of [18F]FEDPN in beta estrogen receptor knock out mouse muscle after 2 h; (n=3); format: ADME, organism-based, Muscle tissue; details: in vivo; outline: as §1
[16] = Biodistribution of [18F]-FEDPN in beta estrogen receptor knock out mouse thymus after 30 min; (n=3); format: ADME, organism-based; details: in vivo, 0.5 h; outline: as §2
[17] = Biodistribution of [18F]-FEDPN in rat uterus after 1 hr when given in tail vein; (n=5); format: ADME, organism-based; details: in vivo, iv; outline: as §3
[18] = target: T1, Estrogen receptor (Mus musculus); test: Ratio of [18F]FEDPN uptake in ovaries of ERbeta KO-mouse (diestrus) and ERalpha KO-mouse (nonestrus) after 30 min
[19] = Biodistribution of [18F]FEDPN in beta estrogen receptor knock out mouse thymus after 1 h; (n=3); format: ADME, organism-based; details: in vivo; outline: as §1
[20] = Biodistribution of [18F]FEDPN in beta estrogen receptor knock out mouse bone after 30 min; (n=3); format: ADME, organism-based, Bone element; details: in vivo, 0.5 h; outline: as §1
[21] = Biodistribution of [18F]-FEDPN in rat fat after 2 hr when given in tail vein; (n=5); format: ADME, organism-based, Adipose tissue; details: in vivo, iv; outline: as §3
[22] = Biodistribution of [18F]FES in beta estrogen receptor knock out mouse kidney after 30 min(n=2); mice in nonestrus stage; format: ADME, organism-based; details: in vivo, 0.5 h
[23] = Biodistribution of [18F]FES in alpha estrogen receptor knock out mouse fat after 2 h; (n=3); format: ADME, organism-based, Adipose tissue; details: in vivo
Outline: (§4)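 Female αERKO mice were rested 48 h after shipping and fed estrogen-free chow. They were staged by daily vaginal smears and studied in diestrus. Each received 13 µCi [18F]FES in 100 µL 10% ethanol/saline and was sacrificed at 30 min, 1 h or 2 h (n = 3 per time). Tissue uptake is given as %ID/g ± SD.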

[24] = Biodistribution of [18F]FES in alpha estrogen receptor knock out mouse uterus after 30 min; (n=3); format: ADME, organism-based; details: in vivo, 0.5 h
[25] = Biodistribution of [18F]FES in beta estrogen receptor knock out mouse spleen after 1 h; (n=3); format: ADME, organism-based; details: in vivo
[26] = Biodistribution of [18F]FES in alpha estrogen receptor knock out mouse lung after 2 h; (n=3); format: ADME, organism-based; details: in vivo; outline: as §4
[27] = Biodistribution of [18F]-FES in alpha estrogen receptor knock out mouse liver after 1 h; (n=3); format: ADME, organism-based; details: in vivo; outline: as §4
[28] = Biodistribution of [18F]-FES in alpha estrogen receptor knock out mouse thymus after 30 min; (n=3); format: ADME, organism-based; details: in vivo, 0.5 h
Outline: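 Female αERKO mice rested 48 h after shipping and fed estrogen-free chow. Estrous stage was checked by daily vaginal smears, and mice were used in diestrus. Each received 13 µCi [18F]FES in 100 µL 10% ethanol/saline. Animals were sacrificed at 30 min, 1 h or 2 h (n = 3 each). Tissue uptake is reported as %ID/g ± SD.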

[29] = Biodistribution of [18F]FES in alpha estrogen receptor knock out mouse lung after 1 h; (n=3); format: ADME, organism-based; details: in vivo
[30] = Biodistribution of [18F]FES in beta estrogen receptor knock out mouse blood after 1 h; (n=3); format: ADME, organism-based; details: in vivo
[31] = Biodistribution of [18F]-FES in alpha estrogen receptor knock out mouse brain after 2 h; (n=3); format: ADME, organism-based; details: in vivo
Outline: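 αERKO mice staged in diestrus by vaginal smear after rest on estrogen-free chow. Injected with 13 µCi [18F]FES in 100 µL of 10% ethanol/saline and killed at 30 min, 1 h or 2 h (n=3 each). Tissues weighed and gamma-counted, reported as %ID/g ± SD.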

[32] = Biodistribution of [18F]FES in beta estrogen receptor knock out mouse kidney after 1 h; (n=3); format: ADME, organism-based; details: in vivo

T1 sequence (O08537 whole entry, looked up): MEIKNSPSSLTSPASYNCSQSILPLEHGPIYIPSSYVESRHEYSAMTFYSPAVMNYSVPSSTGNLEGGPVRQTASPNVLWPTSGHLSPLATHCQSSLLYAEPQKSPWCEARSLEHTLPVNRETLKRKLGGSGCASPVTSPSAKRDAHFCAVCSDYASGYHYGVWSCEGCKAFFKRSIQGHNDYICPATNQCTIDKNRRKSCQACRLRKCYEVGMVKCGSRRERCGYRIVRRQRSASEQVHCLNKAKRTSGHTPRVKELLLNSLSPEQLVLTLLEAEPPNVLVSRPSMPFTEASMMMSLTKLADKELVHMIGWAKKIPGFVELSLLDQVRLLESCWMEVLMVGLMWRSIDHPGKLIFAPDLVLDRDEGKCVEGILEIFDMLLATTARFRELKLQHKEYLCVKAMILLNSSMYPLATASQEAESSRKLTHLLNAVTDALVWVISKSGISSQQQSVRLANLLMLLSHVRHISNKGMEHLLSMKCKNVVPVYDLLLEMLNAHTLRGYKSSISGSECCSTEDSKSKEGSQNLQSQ
T1 sequence (P19785 whole entry, looked up): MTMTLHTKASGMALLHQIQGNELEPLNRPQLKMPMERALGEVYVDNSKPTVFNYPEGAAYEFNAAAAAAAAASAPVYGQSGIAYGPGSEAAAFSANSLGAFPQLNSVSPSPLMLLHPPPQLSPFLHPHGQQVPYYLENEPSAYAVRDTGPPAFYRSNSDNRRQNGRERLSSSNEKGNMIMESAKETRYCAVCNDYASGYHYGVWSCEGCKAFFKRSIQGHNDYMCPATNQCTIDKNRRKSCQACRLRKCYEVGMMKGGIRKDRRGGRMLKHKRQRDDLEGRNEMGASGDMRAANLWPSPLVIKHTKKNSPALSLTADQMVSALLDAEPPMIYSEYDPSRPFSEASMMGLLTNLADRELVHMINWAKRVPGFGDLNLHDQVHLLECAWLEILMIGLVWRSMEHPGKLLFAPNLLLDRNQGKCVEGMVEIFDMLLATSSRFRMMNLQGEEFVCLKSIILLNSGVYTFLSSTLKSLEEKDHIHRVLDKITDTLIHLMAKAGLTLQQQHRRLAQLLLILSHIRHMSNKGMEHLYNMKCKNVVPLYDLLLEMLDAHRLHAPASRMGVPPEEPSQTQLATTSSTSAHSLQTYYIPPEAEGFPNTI

Work on `N#C[C@H](c1ccc(O)cc1)[C@@H](CCF)c1ccc(O)cc1` yielded a Biodistribution [1] of 0.24 %ID/g, a Biodistribution [2] of 5.45 %ID/g and a Biodistribution [3] of 0.11 %ID/g. It also gave a Biodistribution [4] of 0.18 %ID/g, a Biodistribution [5] of 0.12 %ID/g and a Biodistribution [6] of 0.67 %ID/g. The Biodistribution [7] was 0.3 %ID/g, the Biodistribution [8] was 0.54 %ID/g and the Biodistribution [9] was 2.42 %ID/g. It also gave a Ratio [10] of 0.61, a Biodistribution [11] of 1.12 %ID/g and a Biodistribution [12] of 0.37 %ID/g. The Biodistribution [13] was 0.55 %ID/g, the Biodistribution [14] was 0.76 %ID/g and the Biodistribution [15] was 0.27 %ID/g. For the same compound, the Biodistribution [16] was 1.2 %ID/g, the Biodistribution [17] was 0.74 %ID/g and the Ratio [18] was 1.32. For the same compound, the Biodistribution [19] was 0.25 %ID/g, the Biodistribution [20] was 3.35 %ID/g and the Biodistribution [21] was 0.1 %ID/g.
Compound `C[C@]12CC[C@@H]3c4ccc(O)cc4CC[C@H]3[C@@H]1C[C@@H](F)[C@@H]2O` [FLUOROESTRADIOL] has a Biodistribution [22] of 4.44 %ID/g, a Biodistribution [23] of 0.09 %ID/g and a Biodistribution [24] of 2.4 %ID/g. The Biodistribution [25] was 0.91 %ID/g, the Biodistribution [26] was 0.17 %ID/g and the Biodistribution [27] was 5.24 %ID/g. It also gave a Biodistribution [28] of 0.68 %ID/g, a Biodistribution [29] of 0.39 %ID/g and a Biodistribution [30] of 0.3 %ID/g. The Biodistribution [31] was 0.03 %ID/g and the Biodistribution [32] was 2.14 %ID/g.
